# MEKK2mut PB1 HTS: MEK5 binding signal on mutant MEKK2 PB1, primary screen, biochemical, multiplex bead flow cytometry, Alexa488-MEK5 | Alexa488-MEK5 binding to MEKK2 mutant | percent response, % at 10 µM | hit rate 0.35% among 290,000 | AID 1530, 2009; in the data active means percent response above about 24%, passing the limit was not always enough
# MEKK3 PB1 HTS: modulators of MEKK3-MEK5 PB1 binding, primary screen, biochemical, wildtype MEKK3, multiplex bead flow cytometry, Alexa488-MEK5; Mitogen-activated protein kinase kinase kinase 3 (Homo sapiens), Q99759; bead-based flow cytometry, Alexa488-MEK5 binding to MEKK3; actives lie on both sides; 0 = blocked by unlabeled MEK5, 100 = vehicle; binding response (% of control), % at 10 µM; hit rate 1.4% among 290,000;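 active means binding response more than 3 SD above or below the average of its plate-row segment, actives on both sides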;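 further: Alexa488 bead fluorescence after subtracting the streptavidin-only scavenger bead signal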
# Target sequence (Q99759 whole entry, looked up): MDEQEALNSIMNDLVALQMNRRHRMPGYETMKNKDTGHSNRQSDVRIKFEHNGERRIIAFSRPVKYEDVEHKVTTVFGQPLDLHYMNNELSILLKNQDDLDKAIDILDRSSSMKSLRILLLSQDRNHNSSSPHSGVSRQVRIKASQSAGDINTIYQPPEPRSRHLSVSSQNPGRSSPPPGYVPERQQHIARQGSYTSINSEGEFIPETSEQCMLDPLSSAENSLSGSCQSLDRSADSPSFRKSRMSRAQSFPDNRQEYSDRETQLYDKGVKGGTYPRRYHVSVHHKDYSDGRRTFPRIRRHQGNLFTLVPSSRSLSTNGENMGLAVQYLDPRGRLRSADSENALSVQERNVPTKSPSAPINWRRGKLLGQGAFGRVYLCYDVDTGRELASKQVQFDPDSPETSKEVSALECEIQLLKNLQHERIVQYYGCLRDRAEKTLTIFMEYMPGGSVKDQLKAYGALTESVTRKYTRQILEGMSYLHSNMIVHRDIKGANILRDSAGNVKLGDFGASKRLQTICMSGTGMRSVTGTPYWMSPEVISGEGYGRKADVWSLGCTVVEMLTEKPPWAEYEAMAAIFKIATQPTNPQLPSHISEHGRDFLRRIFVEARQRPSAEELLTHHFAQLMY
# T cruzi inh: inhibitors of intracellular T. cruzi growth, primary screen, luminescence, NIH3T3 host cells; T. cruzi beta-gal in NIH3T3, 90 h; inhibition, % (no concentration beside the values); hit rate 1.4% among 300,000;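 active means mean inhibition across valid replicates above about 55%, limit read from the data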;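 further: signal also drops with host cell toxicity which is not excluded here; 0% = plate median of DMSO wells and 100% = zero luminescence signal; higher percent means less beta-gal luminescence so fewer parasites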
#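 Assay system: NIH/3T3 fibroblasts plus reporter T. cruzi. Amount: NIH/3T3 cells, 5,000 per well. Buffer or medium: DMEM, 2% fetal bovine serum. Doses: compound pinned at 50 nL/well, DMSO. Schedule: ≥90 h infection period, 3 h prior cell attachment. Signal: luminescent β-galactosidase signal after 60 min lysis. Read-out: parasite load inhibition, %.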
# MEKK2 WT-MEK5: modulators of MEK5 binding to wildtype MEKK2, primary screen, biochemical, multiplex bead flow cytometry, Alexa488-MEK5; Mitogen-activated protein kinase kinase kinase 2 (Homo sapiens), Q9Y2U5; Alexa488-MEK5 binding to MEKK2 WT; actives lie on both sides; binding response (% of control), % at 10 µM; hit rate 1.1% among 290,000; AID 1531, 2009; in the data active means binding response below about 67% or above about 130%
# HCV NS3 hel inh: inhibitors of HCV NS3 helicase, primary screen, biochemical, Cy5 molecular beacon fluorescence. NS3 helicase DNA unwinding. inhibition, % at 10.9 µM. hit rate 0.56% among 290,000;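 active means inhibition above the mean of all tested compounds plus 3 SD, set per campaign, cut at about 35% in these data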;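 further: 0% = DMSO wells and 100% = thioflavine S control wells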
#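 test system = hepatitis C virus NS3 helicase domain fragment enzyme | reagent = annealed dual-labelled DNA beacon duplex, ATP-started | times = 1 h at 25 °C | detection = Cy5 fluorescence, 0 and 60 min reads | read-out basis = percent inhibition from t60/t0 fluorescence ratio | control set = DMSO and thioflavine S | replication = one well per compound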
# FID counter: compounds displacing fluorescent DNA intercalator, primary screen, artefact control for HCV NS3 helicase inhibitor project, biochemical, FID fluorescence; hit rate 0.17% among 290,000; DNA fluorescent intercalator displacement; inhibition, % at 7.9 µM; in the data active means inhibition above about 37%;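 further: 0% = vehicle and 100% = reference compound; higher means more ethidium bromide displaced from hairpin DNA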
# * = called active by the depositor; · = not tested or not shown. This is a sample that favours compounds with a hit; in the whole collection about 4.1% have one here.
SMILES,MEKK2mut PB1 HTS,MEKK3 PB1 HTS,T cruzi inh,MEKK2 WT-MEK5,HCV NS3 hel inh,FID counter
Cn1cc(S(=O)(=O)N2CCN(c3ccccc3)CC2)c(=O)n(C)c1=O,15.0,116.0,-5.4,112.0,10.6,-4.0
CC(=O)c1cccc(NC(=O)CSc2ccc(-c3ccco3)nn2)c1,12.0,108.0,15.1,114.0,19.4,-21.3
Nc1c(C(=O)O)sc2nc(-c3ccccc3)c3c(c12)CCCC3,0.0,107.0,0.3,103.0,15.8,-9.3
CCN1CCN(CCNC(=O)c2ccc3c(c2)N(Cc2ccc(F)cc2)C(=O)/C(=C/c2ccccc2)S3)CC1,117.0*,118.0,53.5,278.0*,-87.7,30.9
CCCCN(CC)CCCNC(=O)C1CCN(c2ncnc3c2sc2cccc(F)c23)CC1,-9.0,102.0,70.5*,107.0,-7.4,18.7
O=C(CCC1CCCN(Cc2ccc3c(c2)CCO3)C1)NCc1ccc(F)c(F)c1 (configuration not stated),-2.0,100.0,63.4*,100.0,-7.9,11.3
CN(C)CCCN(C(=O)c1ccc(S(=O)(=O)N2CCc3ccccc32)cc1)c1nc2ccc(Cl)cc2s1,33.0*,107.0,34.5,181.0*,-29.4,10.5
Cc1sc2nc(SCc3ccc(C(=O)O)cc3)n(Cc3ccco3)c(=O)c2c1C,-2.0,95.0,60.5*,95.0,20.6,-23.8
Cc1cc(-n2nc(C)cc2C)nc(NS(=O)(=O)c2ccccc2Cl)n1,34.0,101.0,-17.6,21.0*,-4.5,-22.9
CCN1CCN(CCCOc2ccc(Cl)cc2Br)CC1,-3.0,119.0,57.3*,117.0,-4.6,19.1
O=C1Nc2cc(C(=O)NCCCN3CCCC3)ccc2S/C1=C/c1ccccc1F,13.0,103.0,15.1,138.0*,-39.5,27.3
CCOC(=O)c1oc2ccc(CNC3CCCCC3)c(Cl)c2c1C,-1.0,91.0,74.1*,102.0,-16.0,13.4
CC(=O)N1CCCc2cc(S(=O)(=O)N3CCCC(C(=O)Nc4cccc(C)c4)C3)ccc21 (configuration not stated),7.0,104.0,17.1,101.0,-1.1,-53.0
CCC(=O)NC(c1cccs1)c1ccc2cccnc2c1O (configuration not stated),4.0,101.0,78.2*,98.0,11.2,-11.4
COc1ccccc1NS(=O)(=O)c1ccc(Cl)c(NC(=O)c2sc3cc(Cl)ccc3c2Cl)c1,6.0,106.0,-15.0,101.0,5.0,-1.5
Cn1nnnc1SC1CC(=O)N(c2ccccc2)C1=O (configuration not stated),1.0,104.0,65.9*,105.0,5.9,0.7
CCN(Cc1ccccc1)S(=O)(=O)c1ccc(C(=O)N(CCCN(C)C)c2nc3c(C)c(C)ccc3s2)cc1,·,·,60.3*,·,·,·
Cc1cc(C)cc(C(=O)NCCC(=O)NCc2cc(=O)n(C)c(=O)n2C)c1,1.0,100.0,-0.8,101.0,-3.3,2.6
c1cncc(Nc2c3ccccc3nc3ccccc23)c1,9.0,107.0,34.6,111.0,4.2,37.3*
O=C(Cn1cc(C(F)(F)F)ccc1=O)N/N=C/c1cccc(Cl)c1,-1.0,95.0,-10.7,94.0,-5.3,-15.8
O=C(Nc1cc(Cl)ccc1C(=O)O)c1ccc(CN2C(=O)c3ccccc3C2=O)cc1,2.0,107.0,-9.0,105.0,-7.4,39.5*
Cc1cc(/C=C2/C(=N)N3C(c4ccccc4)=CSC3=NC2=O)c(C)n1-c1ccccc1,12.0,102.0,15.2,109.0,15.3,-2.3
CN1Cc2c(N3CCOCC3)nc(SCc3ccccc3)c(C#N)c2CC1(C)C,17.0,107.0,57.7*,125.0,-12.2,5.0
O=C(c1ccco1)N1CCN(C2CC(=O)N(c3ccc(F)c(Cl)c3)C2=O)CC1 (configuration not stated),-6.0,95.0,-24.4,91.0,-5.0,-16.1
COc1cc(NC(=O)c2ccco2)c(OC)cc1NC(=O)Nc1cccc(Cl)c1,-7.0,81.0,57.0*,96.0,7.7,1.7

# Screens from PubChem.
